From ChEMBL document CHEMBL1140756, “Synthesis and antiviral activity of new dimeric inhibitors against HIV-1” (Bioorg Med Chem, 2008)
pEC50: −log10 of the molar value.

Key:
[1] = test system: MT4 (Homo sapiens); assay: Cytotoxicity against mock-infected human MT4 cells by MTT assay
[2] = test system: Human immunodeficiency virus 1; assay: Antiviral activity against efavirenz-resistant HIV1; assay type: functional, organism-based
Method in brief: (§1)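 Acute infection of MT-4 cells (1×10^4 per well) with NNRTI-resistant HIV-1 stocks (K103N+Y181C A17, Y181C N119, efavirenz-selected K103R+V179D+P225H) titrated in C8166 cells by syncytia scoring. Compounds were serially diluted from 100 mM DMSO stocks. Virus input gave full cytopathogenicity at day 4, 37 °C. Read-out was protection of viability by MTT, or p24 immunoassay.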

[3] = test system: Human immunodeficiency virus 1; assay: Antiviral activity against HIV1 K103N/Y181C mutant; assay type: functional, organism-based
Method in brief: as §1

[4] = Selectivity index, ratio of CC50 for human MT4 cells to EC50 for wild type HIV1; assay type: functional
Method in brief: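 CC50 from mock-infected MT-4 cells, read by MTT in parallel with the antiviral test, divided by EC50 for 50% protection from HIV-1 IIIB cytopathogenicity (MTT, day 4 input, 37 °C). Both values are means of at least two separate experiments.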

[5] = test system: Human immunodeficiency virus 1; assay: Antiviral activity against HIV1 HTLV-3B; assay type: functional, organism-based; details: Human immunodeficiency virus 1, HTLV-3B
Method in brief: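 MT-4 cells (1×10^4 per well) in RPMI 1640 with 10% FCS, exposed to serial compound dilutions (DMSO stocks at 100 mM diluted in medium), then infected with HIV-1 IIIB at an input giving complete cytopathogenicity by day 4. Incubated at 37 °C; viability read by MTT. EC50 = dose giving 50% protection; mean of at least two experiments.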

[6] = test system: Human immunodeficiency virus 1; assay: Antiviral activity against HIV1 Y181C mutant; assay type: functional, organism-based
Method in brief: as §1

| SMILES | CC50 [1] [µM] | pEC50 [2] | pEC50 [3] | Ratio CC50/EC50 [4] | pEC50 [5] | pEC50 [6] |
| --- | --- | --- | --- | --- | --- | --- |
| C#CCOCn1c(Cc2cc(C)cc(C)c2)c(CC)c(=O)[nH]c1=O | > 100 | 4.80 | 5.92 | > 33300 | 8.52 | 6.70 |
| CCc1c(Cc2cc(C)cc(C)c2)n(COCc2ccc(C#C[C@@]3(O)CC[C@@H]4[C@H]5CCC6=CC(=O)CC[C@H]6[C@@H]5CC[C@]43CC)cc2)c(=O)[nH]c1=O | > 100 | < 4.00 | < 4.00 | >250 | 6.40 | 5.55 |
| CCc1c(Cc2cc(C)cc(C)c2)n(COCC#Cc2ccc(C#CCOCn3c(Cc4cc(C)cc(C)c4)c(CC)c(=O)[nH]c3=O)cc2)c(=O)[nH]c1=O | 85 | < 4.07 | < 4.07 | 30 | 5.55 | < 4.07 |
| CCc1c(Cc2cc(C)cc(C)c2)n(COCc2cn([C@H]3C[C@H](n4cc(C)c(=O)[nH]c4=O)O[C@@H]3CO)nn2)c(=O)[nH]c1=O | > 100 | 4.59 | 4.57 | >1250 | – | 5.10 |
| CC[C@@]12CC[C@H]3C4CCC(=O)C=C4CC[C@@H]3[C@H]1CC[C@]2(O)C#CC#C[C@@]1(O)CC[C@@H]2[C@H]3CCC4=CC(=O)CCC4[C@@H]3CC[C@]21CC (some centres undefined) | 28 | < 4.55 | < 4.55 | 1 | < 4.55 | < 4.55 |
| CCc1c(Cc2cc(C)cc(C)c2)n(COCC#CC#CCOCn2c(Cc3cc(C)cc(C)c3)c(CC)c(=O)[nH]c2=O)c(=O)[nH]c1=O | 9 | < 5.05 | < 5.05 | 18 | 6.30 | < 5.05 |
| CCc1c(Cc2cc(C)cc(C)c2)n(COCC#Cc2ccc(I)cc2)c(=O)[nH]c1=O | 44 | < 4.36 | < 4.36 | 220 | 6.70 | 5.00 |
| CCc1c(Cc2cc(C)cc(C)c2)n(COCc2ccc(I)cc2)c(=O)[nH]c1=O | 19 | 6.10 | 6.05 | 2714 | 8.15 | 7.00 |
| C#CCOCn1c(Cc2ccccc2C)c(CC)c(=O)[nH]c1=O | 33 | < 4.48 | < 4.48 | 82 | 6.40 | < 4.48 |
| CCc1c(Cc2ccccc2C)n(COCC#CC#CCOCn2c(Cc3ccccc3C)c(CC)c(=O)[nH]c2=O)c(=O)[nH]c1=O | 8 | < 5.10 | < 5.10 | 1 | < 5.10 | < 5.10 |
| CCc1c(Cc2cc(C)cc(C)c2)n(COCC#Cc2ccc(COCn3c(Cc4cc(C)cc(C)c4)c(CC)c(=O)[nH]c3=O)cc2)c(=O)[nH]c1=O | 16 | < 4.80 | < 4.80 | 53 | 6.52 | 5.40 |
| O=C1Nc2ccc(Cl)cc2[C@@](C#CC2CC2)(C(F)(F)F)O1 [EFAVIRENZ] | 30 | – | 6.52 | – | – | 8.10 |
| CCOCn1c(Cc2ccccc2)c(C(C)C)c(=O)[nH]c1=O [EMIVIRINE] | > 100 | 4.00 | < 4.00 | >3333 | 7.52 | 4.70 |
